Data taken from ChEMBL document CHEMBL1629511, “Naphthylchalcones induce apoptosis and caspase activation in a leukemia cell line: The relationship between mitochondrial damage, oxidative stress, and cell death” (Bioorg Med Chem, 2010).
Activity calls are given as the source filed them. The calls are words filed in the database; no cut-off is given here.

Legend:
[1] = system: L1210; assay: Induction of apoptosis in mouse L1210 cells assessed as increase in caspase 3 activity at IC50 concentration after 2 to 4 hrs; format: functional, cell-based
In short: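 3 × 10⁶ L1210 cells were treated for 2 or 4 h at 37 °C, then lysed in HEPES pH 7.4 buffer with protease inhibitors, CHAPS and DTT. Extract (50 µg protein) was incubated with 10 µM Ac-DEVD-AMC for 2 h at 37 °C. AMC fluorescence was read at ex 380/em 465 nm, blank-subtracted, and expressed per hour per µg protein (Lowry).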

[2] = system: L1210; assay: Induction of apoptosis in mouse L1210 cells assessed as decrease in mitochondrial membrane potential at IC50 concentration after 4 hrs using JC-1 staining by spectrofluorimetric analysis; format: functional, cell-based
In short: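 L1210 cells at 5 × 10⁵/well were treated for 4 h, then stained with JC-1 (10 µg/ml) for 20 min at 37 °C, washed and resuspended in PBS. Fluorescence was read with excitation at 488 nm and emission at 590/527 nm. The red/green ratio is expressed relative to control (100%).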

[3] = system: L1210; assay: Induction of apoptosis in mouse L1210 cells assessed as increase in catalase activity at IC50 concentration measured after 24 hrs; format: functional, cell-based
In short: (§1)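 Homogenates came from 6 × 10⁶ L1210 cells after 24 h treatment. GPx was measured with 150 µg protein as NADPH loss at 340 nm. Catalase followed Aebi with 60 µg protein. GST was measured as the GSH–CDNB conjugate at 340 nm. Activities were protein-normalized and given as % of control.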

[4] = system: CCRF-CEM; assay: Cytotoxicity against human CEM cells after 72 hrs by MTT assay; format: functional, cell-based
[5] = system: L1210; assay: Induction of lipid peroxidation in mouse L1210 cells at IC50 concentration after 24 hrs by TBARS method; format: functional, cell-based
In short: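 Homogenates came from 4 × 10⁶ L1210 cells after 24 h treatment. 400 µg protein was mixed with 60 mM Tris–HCl pH 7.4, 0.1 mM DPTA, TCA and 0.73% TBA, boiled 2 h, cooled and centrifuged. A535 was converted to nmol TBARS per µg protein using the MDA extinction coefficient.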

[6] = system: L1210; assay: Induction of apoptosis in mouse L1210 cells assessed as increase in total glutathione level at IC50 concentration measured after 24 hrs; format: functional, cell-based
In short: (§2)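 Homogenates came from 3 × 10⁶ L1210 cells after 24 h treatment (phosphate/NaCl/Triton lysis, sonication, 10,000 rpm spin). Total glutathione was measured by the glutathione reductase recycling method (50 µg protein, 75 µM DTNB, 120 µM NADPH, 4 U/ml GR) at 405 nm against a GSH standard. GSSG = (TG − GSH)/2. Values were protein-normalized and given as % of control.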

[7] = system: CCRF-CEM; assay: Cytotoxicity against human CEM cells after 24 hrs by MTT assay; format: functional, cell-based
In short: (§3)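 MTT assay on L1210 or CEM cells grown in DMEM with 10% heat-inactivated FBS. Cells were seeded at 1 × 10⁵/well for 24 h or 5 × 10⁴/well for 48 h, in triplicate, with 1–100 µM compound (DMSO ≤1%). MTT was added for 2 h at 37 °C, formazan dissolved in DMSO, and A540 read. IC50 came from a Hill concentration–response fit.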

[8] = system: L1210; assay: Induction of apoptosis in mouse L1210 cells assessed as increase in glutathione reductase activity at IC50 concentration measured after 24 hrs; format: functional, cell-based
[9] = system: L1210; assay: Induction of ROS production in mouse L1210 cells at IC50 concentration after 4 hrs
[10] = system: L1210; assay: Induction of apoptosis in mouse L1210 cells assessed as increase in glutathione S-transferase activity at IC50 concentration measured after 24 hrs; format: functional, cell-based; in short: as §1
[11] = system: L1210; assay: Cytotoxicity against mouse L1210 cells after 24 hrs by MTT assay in presence of Trolox; format: functional, cell-based; conditions: L1210, 24 h
In short: (§4)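 L1210 cells at 1 × 10⁵/well were exposed for 24 h to 1–100 µM compound together with catalase 5000 U/ml, SOD 250 U/ml or Trolox 200 µM. Additive-only controls were run in parallel. Viability was read by MTT (2 h, formazan in DMSO, A540) in triplicate.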

[12] = system: L1210; assay: Induction of apoptosis in mouse L1210 cells assessed as increase in GSH level at IC50 concentration measured after 24 hrs; format: functional, cell-based; in short: as §2
[13] = system: L1210; assay: Cytotoxicity against mouse L1210 cells after 72 hrs by MTT assay; format: functional, cell-based; conditions: L1210, 72 h
[14] = system: L1210; assay: Induction of apoptosis in mouse L1210 cells assessed as DNA fragmentation at IC50 concentration after 24 hrs by agarose gel electrophoresis analysis; format: functional, cell-based
In short: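 3 × 10⁶ L1210 cells were treated for 24 h, washed with cold PBS, then lysed in EDTA/Tris pH 8.0/NP-40/proteinase K buffer at 50 °C for 2 h. DNA was ethanol-precipitated, washed, treated with RNase A at 37 °C for 1 h and resolved by agarose gel electrophoresis beside a size standard.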

[15] = system: L1210; assay: Cytotoxicity against mouse L1210 cells after 24 hrs by MTT assay; format: functional, cell-based; conditions: L1210, 24 h; in short: as §3
[16] = system: L1210; assay: Cytotoxicity against mouse L1210 cells after 24 hrs by MTT assay in presence of superoxide dismutase; format: functional, cell-based; conditions: L1210, 24 h; in short: as §4
[17] = system: L1210; assay: Induction of apoptosis in mouse L1210 cells assessed as increase in GSSG level at IC50 concentration measured after 24 hrs; format: functional, cell-based; in short: as §2
[18] = system: L1210; assay: Induction of apoptosis in mouse L1210 cells assessed as increase in glutathione peroxidase activity at IC50 concentration measured after 24 hrs; format: functional, cell-based; in short: as §1
[19] = system: L1210; assay: Cytotoxicity against mouse L1210 cells after 24 hrs by MTT assay in presence of catalase; format: functional, cell-based; conditions: L1210, 24 h; in short: as §4
[20] = system: L1210; assay: Cytotoxicity against mouse L1210 cells after 48 hrs by MTT assay; format: functional, cell-based; conditions: L1210, 48 h; in short: as §3
[21] = system: CCRF-CEM; assay: Cytotoxicity against human CEM cells after 48 hrs by MTT assay; format: functional, cell-based; in short: as §3
[22] = system: L1210; assay: Induction of apoptosis in mouse L1210 cells assessed as decrease in intracellular ATP concentration at IC50 concentration measured up to 24 hrs; format: functional, cell-based
In short: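 Intracellular ATP: 1 × 10⁶ L1210 cells were treated for up to 24 h. Extracts were made in 1.25% trichloroacetic acid, kept on ice 30 min, neutralized with 1 M Tris–acetate pH 7.5 and centrifuged. Luciferin–luciferase bioluminescence was read and normalized to the cell death percentage over the incubation.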

| Compound | Activity [1] | Activity [2] | Activity [3] | IC50 [4] | Activity [5] | Activity [6] | IC50 [7] | Activity [8] | Activity [9] | Activity [10] | IC50 [11] | Activity [12] | IC50 [13] | Activity [14] | IC50 [15] | IC50 [16] | Activity [17] | Activity [18] | IC50 [19] | IC50 [20] | further results |
| --- | --- | --- | --- | --- | --- | --- | --- | --- | --- | --- | --- | --- | --- | --- | --- | --- | --- | --- | --- | --- | --- |
| O=C(/C=C/c1cccc([N+](=O)[O-])c1)c1ccc2ccccc2c1 | Active | Active | inactive | 4 µM | Active | Active | 11 µM | Active | Active | Active | 20 µM | inactive | 14 µM | Active | 24 µM | 20 µM | Active | Active | 45 µM | 13 µM | IC50 [21]: 11 µM; Activity [22]: Active |
| O=C(/C=C/c1ccccc1)c1ccc2ccccc2c1 | Active | inactive | inactive | 5 µM | Active | Active | 12 µM | Active | Active | Active | 39 µM | Active | 17 µM | Active | 37 µM | 31 µM | Active | Active | 58 µM | 20 µM | IC50 [21]: 14 µM; Activity [22]: Active |
| O=C(/C=C/c1cccc(Cl)c1)c1ccc2ccccc2c1 | Active | Active | inactive | 6 µM | Active | Active | 11 µM | Active | Active | Active | 34 µM | inactive | 10 µM | Active | 38 µM | 30 µM | Active | Active | 51 µM | 23 µM | IC50 [21]: 12 µM; Activity [22]: Active |
